CASP6 VEID inh – caspase-6 (human) enzyme inhibition. AID 686996. purified caspase-6, Z-VEID-R110 cleavage fluorescence. inhibition, % at 12.5 µM. 350,000 tested, 0.53% active;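 active = mean inhibition across replicates at least about 35%, with every replicate also reaching that limit, limit read from the data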;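 also: 0% = median of neutral control wells and 100% = no fluorescence left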
TDP2 absorb – blocks human TDP2 phosphodiesterase activity; O95551; recombinant TDP2, T5PNP hydrolysis, p-nitrophenol absorbance 415 nm; inhibition, % at 12.8 µM; 370,000 tested, 0.34% active;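 active = inhibition above the mean of all tested compounds plus 3 SD, set per campaign, cut at about 25% in these data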;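 also: 0% = DMSO with enzyme and 100% = buffer with substrate but no TDP2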
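Test system: Human TDP2 enzyme | Reagent: 5 mM T5PNP | Compound dosing: 12.8 µM single point, 1% DMSO | Incubation: Enzyme reaction with compound for 2 h at 37 °C | Technique: p-Nitrophenol epi absorbance | Read-out: % inhibition relative to enzyme-containing and enzyme-free wells | Benchmarks: High control without enzyme, low control DMSO plus TDP2 | Replicates: Singlicate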
MBD2 DNA inh – inhibitors of human MBD2 binding to methylated oligonucleotide. inhibition, % at 4.4 µM. Q9UBB5. TR-FRET. 370,000 tested, 0.31% active. AID 686964; in the data active = inhibition above about 13%
LEDGF integ inh – blocks HIV-1 LEDGF/p75-dependent DNA integration; AID 743269; 370,000 tested, 0.64% active; inhibition, % at 3.7 µM; TR-FRET IN-LEDGF/p75 DNA integration, Eu/Cy5;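 active = inhibition above the screen-wide mean plus 3 SD, cut at about 13% in these data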;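 also: signal is the Cy5 over europium emission ratio at 671 and 618 nm; 0% = plate median of compound wells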
NSD2 HMT inh – inhibitors of human histone methyltransferase NSD2; O96028; NSD2 peptide methylation, AlphaScreen, 120 min; inhibition, % at 12.5 µM; 310,000 tested, 0.54% active; AID 743445; in the data active = inhibition above about 50%
Target sequence (O96028 whole entry, looked up): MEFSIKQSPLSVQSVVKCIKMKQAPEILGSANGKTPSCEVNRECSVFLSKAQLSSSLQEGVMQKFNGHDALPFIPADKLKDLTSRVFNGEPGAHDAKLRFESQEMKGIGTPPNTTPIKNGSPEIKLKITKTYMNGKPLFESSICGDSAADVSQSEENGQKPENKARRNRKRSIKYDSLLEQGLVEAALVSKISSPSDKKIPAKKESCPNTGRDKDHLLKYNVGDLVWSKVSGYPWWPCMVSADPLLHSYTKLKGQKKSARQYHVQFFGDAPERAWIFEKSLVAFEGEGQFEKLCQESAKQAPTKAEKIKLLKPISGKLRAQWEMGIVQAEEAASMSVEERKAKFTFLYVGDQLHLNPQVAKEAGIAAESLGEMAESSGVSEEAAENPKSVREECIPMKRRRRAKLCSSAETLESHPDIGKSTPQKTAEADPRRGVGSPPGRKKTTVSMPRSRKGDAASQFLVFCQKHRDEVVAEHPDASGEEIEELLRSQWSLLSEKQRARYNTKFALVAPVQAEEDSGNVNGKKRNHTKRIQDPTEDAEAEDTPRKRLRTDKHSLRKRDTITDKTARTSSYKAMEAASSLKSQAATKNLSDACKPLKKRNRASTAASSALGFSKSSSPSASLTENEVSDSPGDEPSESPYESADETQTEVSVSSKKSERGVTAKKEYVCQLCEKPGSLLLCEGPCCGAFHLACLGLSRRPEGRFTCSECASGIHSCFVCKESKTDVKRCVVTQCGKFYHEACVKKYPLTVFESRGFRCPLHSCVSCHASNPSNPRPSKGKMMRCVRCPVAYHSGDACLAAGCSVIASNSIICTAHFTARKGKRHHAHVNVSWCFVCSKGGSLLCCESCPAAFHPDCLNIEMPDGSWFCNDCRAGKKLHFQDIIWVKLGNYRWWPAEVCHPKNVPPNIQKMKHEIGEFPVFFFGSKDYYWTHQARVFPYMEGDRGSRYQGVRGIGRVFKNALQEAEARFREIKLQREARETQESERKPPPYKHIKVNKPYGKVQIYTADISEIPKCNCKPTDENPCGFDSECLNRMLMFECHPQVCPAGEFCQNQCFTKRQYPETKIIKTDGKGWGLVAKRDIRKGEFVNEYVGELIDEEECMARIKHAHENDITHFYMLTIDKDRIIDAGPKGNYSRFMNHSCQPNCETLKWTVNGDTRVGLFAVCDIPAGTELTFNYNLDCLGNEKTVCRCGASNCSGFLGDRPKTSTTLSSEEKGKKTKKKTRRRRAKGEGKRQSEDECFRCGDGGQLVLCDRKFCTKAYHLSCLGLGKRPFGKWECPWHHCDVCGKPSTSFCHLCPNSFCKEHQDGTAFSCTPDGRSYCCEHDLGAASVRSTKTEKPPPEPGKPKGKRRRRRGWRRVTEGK
UHRF1 binding – UHRF1 methyl-DNA binding inhibition | Q96T88 | UHRF1 binding to methylated oligo, TR-FRET | inhibition, % at 4.4 µM | 370,000 tested, 0.75% active | AID 687016; in the data active = inhibition above about 21%;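 also: UHRF1 SRA domain binding a hemimethylated CpG hairpin DNA probe; 0% = median of test compound wells and 100% = reference inhibitor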
* hit, by the source's call. Compounds with a hit are over-represented: about 1.9% of the library has one in this group of screens.

For CCCCn1c(=O)[nH]c2nc3cc(NC(C)=O)ccc3nc2c1=O the results were CASP6 VEID inh 0.7, TDP2 absorb 4.0, MBD2 DNA inh -0.9, LEDGF integ inh -3.1, NSD2 HMT inh 0.6 and UHRF1 binding 44.7*.
`C[C@H]1CN([C@@H](C)CO)C(=O)c2cc(/C=C/c3ccccc3)cnc2O[C@H]1CN(C)S(C)(=O)=O` gave CASP6 VEID inh -0.4.
Cc1ccc2nc(/C(C#N)=C/c3ccc(O)c(O)c3)[nH]c2c1 was read as CASP6 VEID inh 20.1, TDP2 absorb -3.7, MBD2 DNA inh -4.2, LEDGF integ inh -1.4, NSD2 HMT inh 94.1* and UHRF1 binding -5.2.
For CC1=NN(c2ccccc2)C(=O)C1=Cc1ccccc1 the results were CASP6 VEID inh -1.3, TDP2 absorb 72.9*, MBD2 DNA inh 4.8, LEDGF integ inh 11.8 and UHRF1 binding 16.4.
Screening Cc1c(C#N)c(N)nc2c3c(sc12)NC(=O)CC3c1ccccc1 (stereo not drawn) returned TDP2 absorb -1.4, MBD2 DNA inh 0.7, LEDGF integ inh -0.6, NSD2 HMT inh 65.3* and UHRF1 binding -5.4.
Screening NC(=O)C[n+]1ccc(/C=N/O)cc1 returned CASP6 VEID inh -0.9, TDP2 absorb -0.4, MBD2 DNA inh 5.8, LEDGF integ inh 1.8, NSD2 HMT inh 0.7 and UHRF1 binding 26.2*.
`C[C@@H]1CCCCO[C@@H](CN(C)S(=O)(=O)c2cccs2)[C@@H](C)CN([C@@H](C)CO)C(=O)c2cc(NC(=O)C3CCCCC3)ccc2O1` gave CASP6 VEID inh -1.1.
For C[C@@H]1CN([C@@H](C)CO)C(=O)c2cc(NS(C)(=O)=O)ccc2O[C@H]1CN(C)C(=O)Nc1ccc(C(F)(F)F)cc1 the results were CASP6 VEID inh -0.1.
`O=C(c1ccccn1)N1CC[C@@H]2[C@H]1c1cc(C#Cc3ccccc3)ccc1N[C@@H]2CO` gave CASP6 VEID inh 1.7.
COc1cccc(CN2CC3(CN(C(=O)Nc4c(C)noc4C)C3)c3c([nH]c4cc(OC)ccc34)[C@@H]2CO)c1 was read as CASP6 VEID inh 0.5.
For O=C(O)CCCN1C(=O)/C(=C\c2ccccc2OCc2ccccc2)SC1=S the results were CASP6 VEID inh 19.6, TDP2 absorb -12.0, MBD2 DNA inh -1.6, LEDGF integ inh 5.8 and UHRF1 binding 1.5.
O=C(Nc1ccc2nc(-c3ccco3)c(-c3ccco3)nc2c1)N1CCN(c2ccccn2)CC1 was read as TDP2 absorb 11.6, MBD2 DNA inh 3.5, LEDGF integ inh 23.8*, NSD2 HMT inh 1.1 and UHRF1 binding 4.1.
Screening CC(C)CCn1nnnc1C(c1ccc(F)cc1)N1CCC(C(N)=O)CC1 (stereo not drawn) returned TDP2 absorb 12.5, MBD2 DNA inh 7.2, LEDGF integ inh 3.3 and UHRF1 binding 21.7*.
Screening COc1ccccc1NC(=O)N1CCCC1 returned TDP2 absorb -4.7, MBD2 DNA inh 3.1, LEDGF integ inh -3.0, NSD2 HMT inh -0.3 and UHRF1 binding 4.8.
`CCOc1cc(NC(=S)NCC2CCCO2)c(OCC)cc1NC(=O)c1ccccc1C` (stereo not drawn) gave TDP2 absorb 5.2, MBD2 DNA inh -1.4, LEDGF integ inh 1.3, NSD2 HMT inh 5.0 and UHRF1 binding 47.2*.
Cc1[nH][nH]c(=O)c1C(c1c(C)[nH][nH]c1=O)c1cn(Cc2ccc(F)cc2)c2ccccc12 was read as NSD2 HMT inh 88.1*.
Screening O=C(O)CC1S/C(=N/N=C/C=C/c2ccccc2[N+](=O)[O-])NC1=O (stereo not drawn) returned TDP2 absorb -15.8, MBD2 DNA inh -0.1, LEDGF integ inh -2.1, NSD2 HMT inh -2.0 and UHRF1 binding 0.7.
For O=C(N/N=C/c1ccc(O)c(O)c1)N/N=C/c1ccc(O)c(O)c1 the results were CASP6 VEID inh 74.8*, TDP2 absorb -6.7, MBD2 DNA inh 8.7, LEDGF integ inh 91.2* and UHRF1 binding 7.3.
